# Test results from ChEMBL document CHEMBL2424615, “Design, synthesis, and characterization of novel tetrahydropyran-based bacterial topoisomerase inhibitors with potent anti-gram-positive activity” (J Med Chem, 2013).
# pIC50: −log10 of the molar value.
# Legend:
# DNA gyrase = DNA gyrase (Staphylococcus aureus, UniProt P0A0K8+P20831); test: Inhibition of wild type Staphylococcus aureus DNA gyrase subunit 2GyrA/2GyrB assessed as pBR322 supercoiling after 1 hr; format: protein-complex assay
# Streptococcus pneumoniae [1] = test: Antibacterial activity against wild type Streptococcus pneumoniae ATCC 49619 assessed as growth inhibition by broth microdilution method; format: functional
# Pseudomonas aeruginosa = test: Antibacterial activity against wild type Pseudomonas aeruginosa ATCC 27853 assessed as growth inhibition by broth microdilution method; format: functional
# Staphylococcus aureus [2] = test: Spontaneous resistance frequency for Staphylococcus aureus ATCC 25923 at 4 times MIC to 16 times MIC after 48 hrs relative to NXL-101; format: functional
# In short: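 Incubated 48 h at 37 °C. Frequency calculated as resistant colonies divided by viable bacteria plated, with the viable count taken on drug-free agar.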
# Staphylococcus aureus [3] = test: Antibacterial activity against wild type Staphylococcus aureus ATCC 29213 assessed as growth inhibition by broth microdilution method; format: functional
# Topoisomerase IV = Topoisomerase IV (Staphylococcus aureus, UniProt P0C1S7+P0C1U9); test: Inhibition of wild type Staphylococcus aureus ATCC 29213 topoisomerase-4 subunit 2GrlA/2GrlB assessed as pBR322 relaxation after 1 hr; format: protein-complex assay
# Escherichia coli = test: Antibacterial activity against wild type Escherichia coli ATCC 25922 assessed as growth inhibition by broth microdilution method; format: functional
# [4] = Inhibition of wild type Escherichia coli ATCC 25922 DNA gyrase subunit 2GyrA/2GyrB assessed as pBR322 supercoiling after 1 hr
# [5] = Inhibition of wild type Escherichia coli ATCC 25922 DNA topoisomerase-4 subunit 2ParC/2ParE assessed as pBR322 relaxation after 1 hr
# hERG (KCNH2) = hERG (KCNH2) (Homo sapiens, UniProt Q12809); test: Inhibition of human ERG expressed in CHO cells at 10 uM after 3 mins by patch clamp assay relative to control; format: cell-based; settings: CHO cells that express human ERG
# Staphylococcus aureus [6] = test: Antibacterial activity against NXL-101-resistant Staphylococcus aureus A-234 harboring DNA gyrase subunit A D83N mutant assessed as growth inhibition by broth microdilution method; format: functional
# Rattus norvegicus [7] = test: Unbound clearance in Wistar rat at 1 mg/kg, iv administered as bolus dose and 10 mg/kg, po; format: ADME, organism-based; settings: in vivo
# In short: (§1)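 Male Wistar rats (n = 3) dosed by iv bolus (0.5 or 1 mg/kg) or orally (1 or 10 mg/kg); iv vehicles included pH 4.5 aqueous solution, 5% DMSO in water, or 10% PG/10% PEG400 in water pH 7; oral as pH 5.6 aqueous suspension or microsuspension in 7.5% modified gelatin. Blood sampled by preimplanted catheter over 24 h; plasma by LC-MS/MS, LOQ 1.5 ng/mL.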
# [8] = Volume of distribution at steady state in Wistar rat at 1 mg/kg, iv administered as bolus dose and 10 mg/kg, po; format: ADME, organism-based; settings: in vivo, read-out: Vdss; in short: as §1
# [9] = AUC in Wistar rat at 1 mg/kg, iv administered as bolus dose; format: ADME, organism-based; design: dose 1 mg/kg, route intravenous; settings: plasma; in short: as §1
# [10] = AUC in Wistar rat at 10 mg/kg, po; format: ADME, organism-based; design: dose 10 mg/kg, route oral; settings: plasma; in short: as §1
# [11] = Clearance in Wistar rat at 1 mg/kg, iv administered as bolus dose; format: ADME, organism-based; design: dose 1 mg/kg, route intravenous; settings: in vivo; in short: as §1
# [12] = Intrinsic clearance in rat liver microsomes at 1 uM; format: ADME, Microsome; settings: read-out: CLH
# [13] = Oral bioavailability in Wistar rat at 10 mg/kg; format: ADME, organism-based; settings: in vivo; in short: as §1
# [14] = Intrinsic clearance in human liver microsomes at 1 uM; format: ADME, Microsome; settings: read-out: CLH
# [15] = Intrinsic clearance in mouse liver microsomes at 1 uM; format: ADME, Microsome; settings: read-out: CLH
# [16] = Half life in Wistar rat at 1 mg/kg, iv administered as bolus dose and 10 mg/kg, po; format: ADME, organism-based; settings: in vivo; in short: as §1
# [17] = Fraction unbound in Wistar rat plasma at 1 mg/kg, iv administered as bolus dose and 10 mg/kg, po; format: ADME, organism-based
# [18] = Volume of distribution at steady state in Wistar rat at 0.5 mg/kg, iv and 1 mg/kg, po; format: ADME, organism-based; settings: in vivo, read-out: Vdss; in short: as §1
# [19] = Fraction unbound in Wistar rat plasma at 0.5 mg/kg, iv and 1 mg/kg, po; format: ADME, organism-based
# [20] = Half life in Wistar rat at 0.5 mg/kg, iv and 1 mg/kg, po; format: ADME, organism-based; settings: in vivo; in short: as §1
# Staphylococcus aureus [21] = test: Antistaphylococcal activity against Staphylococcus aureus DSM 11823 assessed as growth inhibition by broth microdilution method; format: functional
# Moraxella catarrhalis = test: Antibacterial activity against Moraxella catarrhalis clinical isolate assessed as growth inhibition by broth microdilution method; format: functional
# Streptococcus pyogenes = test: Antibacterial activity against Streptococcus pyogenes clinical isolate assessed as growth inhibition by broth microdilution method; format: functional
# Staphylococcus aureus [22] = test: Antibacterial activity against fluoroquinolone-resistant Staphylococcus aureus clinical isolate assessed as growth inhibition by broth microdilution method; format: functional
# Enterococcus faecium = test: Antibacterial activity against vancomycin-resistant Enterococcus faecium clinical isolate assessed as growth inhibition by broth microdilution method; format: functional
# Streptococcus agalactiae = test: Antibacterial activity against Streptococcus agalactiae clinical isolate assessed as growth inhibition by broth microdilution method; format: functional
# [23] = Clearance in Wistar rat at 0.5 mg/kg, iv; format: ADME, organism-based; design: dose 0.5 mg/kg, route intravenous; settings: in vivo; in short: as §1
# [24] = tested on: Staphylococcus epidermidis; test: Antibacterial activity against Staphylococcus epidermidis clinical isolate assessed as growth inhibition by broth microdilution method; format: functional
# Haemophilus influenzae = test: Antibacterial activity against Haemophilus influenzae clinical isolate assessed as growth inhibition by broth microdilution method; format: functional
# [25] = AUC in Wistar rat at 1 mg/kg, po; format: ADME, organism-based; design: dose 1 mg/kg, route oral; settings: plasma; in short: as §1
# [26] = AUC in Wistar rat at 0.5 mg/kg, iv; format: ADME, organism-based; design: dose 0.5 mg/kg, route intravenous; settings: plasma; in short: as §1
# Staphylococcus aureus [27] = test: Antibacterial activity against methicillin-resistant Staphylococcus aureus clinical isolate assessed as growth inhibition by broth microdilution method; format: functional
# Rattus norvegicus [28] = test: Unbound clearance in Wistar rat at 0.5 mg/kg, iv and 1 mg/kg, po; format: ADME, organism-based; settings: in vivo; in short: as §1
# [29] = Oral bioavailability in Wistar rat at 1 mg/kg; format: ADME, organism-based; settings: in vivo; in short: as §1
# Staphylococcus aureus [30] = test: Antistaphylococcal activity against Staphylococcus aureus DSM 11823 in neutropenic NMRI mouse thigh infection model assessed as reduction of log10cfu in thigh at 40 mg/kg, sc measured after 6 hrs; format: functional; settings: route subcutaneous
# In short: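 Mice made neutropenic with ip cyclophosphamide, 150 mg/kg on day -4 and 100 mg/kg on day -1. Log-phase S. aureus (A580 0.3-0.9), 0.05 ml inoculum given im into both thighs 2 h before sc dosing in 5% mannitol in water at 10 ml/kg. Thighs homogenized, serially diluted and plated for CFU 6 h post infection.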
# Enterococcus faecalis = test: Antibacterial activity against Enterococcus faecalis clinical isolate assessed as growth inhibition by broth microdilution method; format: functional
# Streptococcus pneumoniae [31] = test: Antibacterial activity against Streptococcus pneumoniae clinical isolate assessed as growth inhibition by broth microdilution method; format: functional
compound,measurement,setting,value
COc1ccc2ncc(F)c([C@@H](O)[C@H](O)[C@@H]3CC[C@@H](NCc4ccc5c(n4)NC(=O)CS5)CO3)c2n1,pIC50,DNA gyrase,7.52
same,MIC,Streptococcus pneumoniae [1],0.06 µg/mL
same,MIC,Pseudomonas aeruginosa,> 8 µg/mL
same,fold change (FC),Staphylococcus aureus [2],10
same,MIC,Staphylococcus aureus [3],0.03 µg/mL
same,pIC50,Topoisomerase IV,6.30
same,MIC,Escherichia coli,1 µg/mL
same,pIC50,[4],6.30
same,pIC50,[5],7.52
same,"inhibition at 0.05 h, 10 µM",hERG (KCNH2),54%
same,MIC,Staphylococcus aureus [6],0.25 µg/mL
COc1cnc2cccc([C@@H](O)[C@H](O)[C@@H]3CC[C@@H](NCc4ccc5c(n4)NC(=O)CS5)CO3)c2n1,pIC50,DNA gyrase,7.52
same,MIC,Streptococcus pneumoniae [1],0.06 µg/mL
same,CL free,Rattus norvegicus [7],294 mL/min/kg
same,MIC,Pseudomonas aeruginosa,> 8 µg/mL
same,Vd,[8],18 L/kg
same,AUC,[9],313 ng·h/mL
same,AUC,[10],817 ng·h/mL
same,clearance,[11],53 mL/min/kg
same,MIC,Staphylococcus aureus [3],0.03 µg/mL
same,pIC50,Topoisomerase IV,5.70
same,microsomal CLint at 1 µM,[12],92 µL/min/mg
same,MIC,Escherichia coli,2 µg/mL
same,bioavailability,[13],26%
same,microsomal CLint at 1 µM,[14],45 µL/min/mg
same,microsomal CLint at 1 µM,[15],39 µL/min/mg
same,pIC50,[4],6.30
same,pIC50,[5],6.90
same,"inhibition at 0.05 h, 10 µM",hERG (KCNH2),55%
same,half-life,[16],5.9 h
same,fraction unbound,[17],0.18
same,MIC,Staphylococcus aureus [6],0.5 µg/mL
COc1ccc2ncc(F)c([C@@H](O)[C@H](O)[C@@H]3CC[C@@H](NCc4cc5c(cn4)OCCS5)CO3)c2n1,Vd,[18],1 L/kg
same,pIC50,DNA gyrase,7.52
same,MIC,Streptococcus pneumoniae [1],≤ 0.015 µg/mL
same,fraction unbound,[19],0.017
same,half-life,[20],3 h
same,MIC,Pseudomonas aeruginosa,> 8 µg/mL
same,MIC,Staphylococcus aureus [21],0.06 µg/mL
same,MIC50,Moraxella catarrhalis,0.03 µg/mL
same,MIC90,Moraxella catarrhalis,0.125 µg/mL
same,fold change (FC),Staphylococcus aureus [2],10
same,MIC50,Streptococcus pyogenes,0.03 µg/mL
same,MIC90,Streptococcus pyogenes,0.06 µg/mL
same,MIC,Staphylococcus aureus [3],≤ 0.015 µg/mL
same,MIC50,Staphylococcus aureus [22],≤ 0.015 µg/mL
same,MIC90,Staphylococcus aureus [22],0.03 µg/mL
same,pIC50,Topoisomerase IV,5.10
same,MIC50,Enterococcus faecium,0.25 µg/mL
same,MIC90,Enterococcus faecium,1 µg/mL
same,MIC50,Streptococcus agalactiae,0.25 µg/mL
same,MIC90,Streptococcus agalactiae,0.5 µg/mL
same,microsomal CLint at 1 µM,[12],344 µL/min/mg
same,clearance,[23],8.7 mL/min/kg
same,MIC,Escherichia coli,8 µg/mL
same,MIC50,[24],0.06 µg/mL
same,MIC90,[24],0.25 µg/mL
same,microsomal CLint at 1 µM,[14],30 µL/min/mg
same,microsomal CLint at 1 µM,[15],291 µL/min/mg
same,MIC50,Haemophilus influenzae,0.5 µg/mL
same,MIC90,Haemophilus influenzae,4 µg/mL
same,pIC50,[4],5.10
same,AUC,[25],776 ng·h/mL
same,pIC50,[5],6.90
same,AUC,[26],959 ng·h/mL
same,MIC50,Staphylococcus aureus [27],≤ 0.015 µg/mL
same,MIC90,Staphylococcus aureus [27],0.03 µg/mL
same,CL free,Rattus norvegicus [28],512 mL/min/kg
same,bioavailability,[29],41%
same,"inhibition at 0.05 h, 10 µM",hERG (KCNH2),19%
same,log10cfu,Staphylococcus aureus [30],1
same,MIC50,Enterococcus faecalis,0.5 µg/mL
same,MIC90,Enterococcus faecalis,0.5 µg/mL
same,MIC,Staphylococcus aureus [6],2 µg/mL
same,MIC50,Streptococcus pneumoniae [31],0.06 µg/mL
same,MIC90,Streptococcus pneumoniae [31],0.125 µg/mL
